# MrgX1 PAM – positive allosteric modulators of MrgX1, primary screen, HEK293 cells, Fluo-4 calcium flux; Mas-related G-protein coupled receptor member X1 (Homo sapiens), Q96LB2; FDSS; hits give high values; 0.63% of 310,000 active; B-score at 10 µM;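 active = plate-corrected calcium response at least 3 library SD above typical, normal starting fluorescence, not activating the receptor alone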;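 also: compound read alongside a low EC10 to EC30 dose of BAM8-22 agonist; peak minus trough fluorescence over baseline measured at the second addition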
# Target sequence (Q96LB2 whole entry, looked up): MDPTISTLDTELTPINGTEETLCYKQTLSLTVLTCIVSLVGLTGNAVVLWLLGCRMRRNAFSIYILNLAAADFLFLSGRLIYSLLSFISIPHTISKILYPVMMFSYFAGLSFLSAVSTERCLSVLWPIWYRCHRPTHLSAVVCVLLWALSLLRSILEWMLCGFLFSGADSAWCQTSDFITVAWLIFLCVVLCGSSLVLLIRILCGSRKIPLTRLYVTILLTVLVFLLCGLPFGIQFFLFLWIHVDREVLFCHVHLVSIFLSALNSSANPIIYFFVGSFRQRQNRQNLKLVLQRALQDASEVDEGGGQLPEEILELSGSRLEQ
# RGS4 pot – RGS4 potentiators or activators, primary screen, cell-based, HEK293 M3R inducible RGS4, calcium flux | 0.92% of 310,000 active | B-score at 10 µM | carbachol calcium flux Fluo4; hits give low values;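 active = B-score of the integrated calcium signal more than 4 SD below the library mean, with starting fluorescence not abnormally high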;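 also: negative B-score means reduced calcium response which marks RGS4 activation or potentiation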
#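 Assay system: HEK293 FlpIn-TREx cells, stable M3R, doxycycline-inducible RGS4 / Probe or stimulus: carbachol, ECmax concentration / Times: overnight RGS4 induction, 30 min dye load 37 °C, 20 min compound RT / Signal: kinetic calcium fluorescence imaging with Fluo4-AM dye, 2 µM / Measure: Agonist-evoked peak-minus-minimum fluorescence over baseline, integrated ratio, B score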
# MrgX1 agonist – agonists of human MrgX1 receptor, primary screen, HEK293 cells, Fluo-4 calcium flux; Mas-related G-protein coupled receptor member X1 (Homo sapiens), Q96LB2; Fluo-4 calcium fluorescence, agonist mode; hits give high values; B-score at 10 µM; 0.44% of 310,000 active; AID 588627, 2011;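 active = calcium response B-score plate-corrected fluorescence ratio at least 3 library SD, with starting fluorescence B-score inside 5 SD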
#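 Material: MrgX1-expressing HEK293 cells / Dosing: compound as first of three additions / Incubation: overnight seeding, then 1 h dark dye loading / Signal: Fluo-4 NW calcium fluorescence / Evaluation: B-scored fluorescence response ratio / Benchmarks: positive and negative control wells on each plate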
# RGS4 block – RGS4 inhibitors, primary screen, cell-based, HEK293 M3R inducible RGS4, calcium flux. Regulator of G-protein signaling 4 (Homo sapiens), P49798. Fluo-4 calcium flux; hits give high values; triggered by carbachol at its EC20. B-score at 10 µM. 0.45% of 310,000 active. AID 463165, 2010;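 active = B-score, a plate-corrected calcium signal, over three deviations above library mean, with baseline fluorescence within five deviations of library mean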;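 also: RGS4 expression induced by doxycycline in cells with stable M3 receptor; B-score is computed from the integrated fluorescence ratio over baseline after carbachol; higher B-score means a larger calcium signal and so more RGS4 inhibition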
# Target sequence (P49798 whole entry, looked up): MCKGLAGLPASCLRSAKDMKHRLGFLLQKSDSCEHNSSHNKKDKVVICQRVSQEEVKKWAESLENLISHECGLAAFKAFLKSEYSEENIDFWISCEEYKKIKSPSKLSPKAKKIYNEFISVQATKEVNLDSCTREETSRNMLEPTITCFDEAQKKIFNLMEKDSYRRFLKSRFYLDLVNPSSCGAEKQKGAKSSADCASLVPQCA
# MrgX1 antagonist – antagonists of human MrgX1 receptor, primary screen, HEK293 cells, Fluo-4 calcium flux. 1.3% of 310,000 active. Mas-related G-protein coupled receptor member X1 (Homo sapiens), Q96LB2. B-score at 10 µM. AID 588676, 2011. BAM8-22 antagonism; hits give low values;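 active = calcium-response B-score plate-corrected more than 3 library SD below zero, starting fluorescence within 5 deviations, no agonist response on first addition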;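 also: peak minus trough fluorescence over baseline after final BAM8-22 challenge near maximal dose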
# MrgX1 allo conf – MrgX1 positive allosteric modulators, duplicate retest, confirmation, HEK293 cells, Fluo-4 calcium flux. Fluo-4 calcium fluorescence, FDSS. activation (ratio percentage), % at 10 µM. 13% of 1,200 active. shares compounds with MrgX1 PAM;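 active = ratio at least 3 SD above the weak peptide control, stable starting fluorescence, no direct agonism earlier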;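 also: compound followed by low BAM8-22 agonist challenge near EC20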
# HEK293 Ca flux – nonspecific calcium signal in parental HEK293, confirmation, counter-screen for MrgX1 antagonist project, parental HEK293 cells, Fluo-4 calcium flux; shares compounds with MrgX1 antagonist; fluorescence ratio F(max-min)/F0 at 10 µM; Fluo-4 calcium fluorescence, FDSS; 2% of 4,000 active; AID 624111, 2012;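 active = duplicate-averaged calcium fluorescence ratio at least three times the standard deviation of buffer wells, a nonspecific response in parental cells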
# HEK293 Ca counter – calcium response in parental HEK293 cells, primary screen, counter-screen for MrgX1 allosteric activator project, cell-based, Fluo-4 calcium flux, duplicate; shares compounds with MrgX1 antagonist; AID 624114, 2012; Fluo-4 fluorescence ratio; hits give high values; fluorescence ratio F(max-min)/F0 at 10 µM; 0.4% of 4,000 active;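 active = calcium fluorescence ratio, averaged over duplicates, at least 3 SD of the buffer-well ratio, meaning a nonspecific response in receptor-free cells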;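 also: untransfected parental HEK293 lacking MrgX1 used as counterscreen for MrgX1 allosteric activators; fluorescence change taken during the second addition on a kinetic imager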
# HEK293 Ca cntr2 – calcium response in parental HEK293 cells, primary screen, counter-screen for MrgX1 agonist project, cell-based, Fluo-4 calcium flux, duplicate, agonist mode. shares compounds with MrgX1 antagonist. Fluo-4 calcium fluorescence (FDSS); hits give high values. fluorescence ratio F(max-min)/F0 at 10 µM. 8.7% of 4,000 active. AID 624115, 2012;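 active = calcium fluorescence ratio at least three times the spread of buffer wells, meaning a non-specific response in parental cells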
# Numbers without * were called inactive; i = inactive; / = no result shown. Only some compounds are listed: those with a hit (about 3.5% of all), similar ones and a draw of the others.
SMILES,MrgX1 PAM,RGS4 pot,MrgX1 agonist,RGS4 block,MrgX1 antagonist,MrgX1 allo conf,HEK293 Ca flux,HEK293 Ca counter,HEK293 Ca cntr2
N#Cc1c(/N=C/C=C/c2ccccc2)sc2c1CCCC2,8*,i,i,i,i,i,i,i,i
COc1ccc(OC)c(CN2CCN(C(=O)c3ccc(NS(=O)(=O)c4cccc([N+](=O)[O-])c4)cc3)CC2)c1,19.9*,i,i,i,i,38.0%*,i,i,i
CCCc1cc(-c2n[nH]c(=S)n2-c2cccc(C)c2)cs1,8.03*,i,i,i,i,i,i,i,i
CC(C)Oc1ccc(/C=N/NC(=O)c2nnn(-c3nonc3N)c2CN(C)c2ccccc2)cc1,i,i,i,i,i,/,/,/,/
COc1cc(NC(=O)C(Cc2ccccc2)n2cccc2)cc(OC)c1 (stereo not given),7.07*,i,i,i,i,i,i,i,i
CC(=O)N1CCCN(Cc2cn(-c3ccc(C)cc3)nc2-c2ccc(F)cc2)CC1,i,i,i,i,i,/,/,/,/
COC(=O)[C@H](CCSC)NC(=O)Nc1ccc(S(N)(=O)=O)cc1,i,i,i,i,i,/,/,/,/
COc1cc(/C=C/C(=O)O)ccc1O,i,i,i,i,i,/,/,/,/
Cc1ccc(-c2csc(N=C(N)N)n2)cc1,6.98*,i,i,i,i,i,i,i,i
COc1cccc(CNc2cnc3ccccc3c2)c1O,7.06*,i,i,i,i,i,i,i,i
CC(C)(C)C(=O)c1cnc(Nc2ccccc2Cl)s1,7.11*,i,i,i,i,i,i,i,i
Cc1cc(-n2c(C)cc(C(=O)CN3C(=O)NC4(CCCC4)C3=O)c2C)no1,i,i,i,i,i,/,/,/,/
COc1ccc(NC(=S)N(CCN2CCCCC2)Cc2ccco2)cc1,10.3*,i,i,i,i,i,i,i,i
O=C(COc1ccccc1Cl)NCCC1=CCCCC1,17.5*,i,i,i,i,i,i,i,i
O=[n+]1cc(-c2ccc(Cl)cc2)n([O-])c2c1CCC2,i,i,i,i,i,/,/,/,/
Cc1cc(C)n2nc(C(=O)Nc3ccc4c(c3)CCC4)nc2n1,i,i,i,i,i,/,/,/,/
COc1ccc(Cl)cc1NC(=S)N1CCCC1,i,i,i,i,i,/,/,/,/
N=c1c(-c2nc3ccccc3[nH]2)cc(C(=O)c2ccco2)nn1-c1ccccc1,i,i,i,i,i,/,/,/,/
O=C(CCN1C(=O)[C@@H]2Cc3ccccc3CN2C1=O)N[C@H](C(=O)O)c1ccccc1,i,i,i,i,i,/,/,/,/
CC(C)(C)c1nnc(NC(=O)c2cc(-c3ccccc3)nc3ccccc23)s1,i,i,i,i,i,/,/,/,/
Cn1cccc1-c1nc2ccc(NC(=O)c3ccccc3)cc2[nH]1,7.17*,i,i,i,i,38.7%*,i,i,i
O=C(CSc1nnc(NC2CCCCC2)s1)Nc1ccc2c(c1)C(=O)c1ccccc1C2=O,i,i,i,i,i,/,/,/,/

# Screens (PubChem BioAssay)
